# From ChEMBL document CHEMBL4371064, “Erythrofordins D and E, two new cassaine-type diterpenes from Erythrophleum suaveolens” (2019)
# Experiments:
# Assay type in all cases: functional
# CCRF-CEM = test: Growth inhibition of human CCRF-CEM cells incubated for 48 hrs by sulforhodamine B assay
# How it was run: (§1)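 Run in the NCI-60 human tumour cell line panel with dose-response testing. GI50 was determined for each cell line from its dose-response data.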
# HL-60(TB) = test: Growth inhibition of human HL-60(TB) cells incubated for 48 hrs by sulforhodamine B assay; settings: HL-60, 48 h
# How it was run: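 Run within the NCI-60 human tumour cell line panel as a dose-response screen. For each cell line the readouts are GI50, TGI and LC50. Per-line log values also feed a mean-graph analysis, in which the arithmetic mean of the log values across all lines is subtracted from each line's log value.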
# RPMI-8226 = test: Growth inhibition of human RPMI8226 cells incubated for 48 hrs by sulforhodamine B assay; settings: RPMI-8226, 48 h; how it was run: as §1
# HOP-62 = test: Growth inhibition of human HOP62 cells incubated for 48 hrs by sulforhodamine B assay; settings: HOP-62, 48 h; how it was run: as §1
# NCI-H226 = test: Growth inhibition of human NCI-H226 cells incubated for 48 hrs by sulforhodamine B assay; settings: NCI-H226, 48 h; how it was run: as §1
# NCI-H322M = test: Growth inhibition of human NCI-H322M cells incubated for 48 hrs by sulforhodamine B assay; how it was run: as §1
# COLO 205 = test: Growth inhibition of human COLO205 cells incubated for 48 hrs by sulforhodamine B assay; settings: COLO 205, 48 h; how it was run: as §1
# HCC 2998 = test: Growth inhibition of human HCC2998 cells incubated for 48 hrs by sulforhodamine B assay; settings: HCC 2998, 48 h; how it was run: as §1
# HT-29 = test: Growth inhibition of human HT-29 cells incubated for 48 hrs by sulforhodamine B assay; settings: HT-29, 48 h; how it was run: as §1
# SNB-19 = test: Growth inhibition of human SNB19 cells incubated for 48 hrs by sulforhodamine B assay; settings: SNB-19, 48 h; how it was run: as §1
# SNB-75 = test: Growth inhibition of human SNB75 cells incubated for 48 hrs by sulforhodamine B assay; settings: SNB-75, 48 h; how it was run: as §1
# LOX IMVI = test: Growth inhibition of human LOXIMVI cells incubated for 48 hrs by sulforhodamine B assay; how it was run: as §1
# Malme-3M = test: Growth inhibition of human MALME-3M cells incubated for 48 hrs by sulforhodamine B assay; how it was run: as §1
# M14 = test: Growth inhibition of human M14 cells incubated for 48 hrs by sulforhodamine B assay; settings: M14, 48 h; how it was run: as §1
# SK-MEL-2 = test: Growth inhibition of human SK-MEL-2 cells incubated for 48 hrs by sulforhodamine B assay; settings: SK-MEL-2, 48 h; how it was run: as §1
# UACC-257 = test: Growth inhibition of human UACC257 cells incubated for 48 hrs by sulforhodamine B assay; settings: UACC-257, 48 h
# How it was run: (§2)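 Tested in the NCI 60-human-tumour-cell-line screen using the five-dose format. GI₅₀ was derived from each cell line's dose-response. TGI and LC₅₀ were derived from the same dose-response data.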
# UACC-62 = test: Growth inhibition of human UACC62 cells incubated for 48 hrs by sulforhodamine B assay; settings: UACC-62, 48 h; how it was run: as §2
# IGROV-1 = test: Growth inhibition of human IGROV1 cells incubated for 48 hrs by sulforhodamine B assay; settings: IGROV-1, 48 h; how it was run: as §1
# OVCAR-3 = test: Growth inhibition of human OVCAR3 cells incubated for 48 hrs by sulforhodamine B assay; settings: OVCAR-3, 48 h; how it was run: as §1
# OVCAR-4 = test: Growth inhibition of human OVCAR4 cells incubated for 48 hrs by sulforhodamine B assay; settings: OVCAR-4, 48 h; how it was run: as §1
# 786-0 = test: Growth inhibition of human 786-0 cells incubated for 48 hrs by sulforhodamine B assay; settings: 786-0, 48 h; how it was run: as §1
# ACHN = test: Growth inhibition of human ACHN cells incubated for 48 hrs by sulforhodamine B assay; how it was run: as §1
# TK-10 = test: Growth inhibition of human TK10 cells incubated for 48 hrs by sulforhodamine B assay; settings: TK-10, 48 h; how it was run: as §2
# DU-145 = test: Growth inhibition of human DU145 cells incubated for 48 hrs by sulforhodamine B assay; settings: DU-145, 48 h; how it was run: as §1
# MCF7 = test: Growth inhibition of human MCF7 cells incubated for 48 hrs by sulforhodamine B assay; settings: MCF7, 48 h; how it was run: as §1
# MDA-MB-231 = test: Growth inhibition of human MDA-MB-231 cells incubated for 48 hrs by sulforhodamine B assay; settings: MDA-MB-231, 48 h; how it was run: as §1
# BT-549 = test: Growth inhibition of human BT549 cells incubated for 48 hrs by sulforhodamine B assay; settings: BT-549, 48 h; how it was run: as §1
# T47D = test: Growth inhibition of human T47D cells incubated for 48 hrs by sulforhodamine B assay; how it was run: as §2
# MDA-MB-468 = test: Growth inhibition of human MDA-MB-468 cells incubated for 48 hrs by sulforhodamine B assay; settings: MDA-MB-468, 48 h; how it was run: as §1
# [1] = read-out: pLC50 (the source's name) (converted)
structure (smiles),measurement,setting,value
COC(=O)/C=C1\CC[C@H]2[C@@H](CC(=O)[C@H]3C(C)(C)[C@@H](O)CC[C@]23C)[C@H]1C,GI50,CCRF-CEM,1.15 µM
same,LC50,CCRF-CEM,> 34.7 µM
same,TGI,CCRF-CEM; read-out: pTGI (converted),7.59 µM
same,GI50,HL-60(TB),5.37 µM
same,LC50,HL-60(TB),> 34.7 µM
same,TGI,HL-60(TB); read-out: pTGI (converted),21.4 µM
same,GI50,RPMI-8226,8.91 µM
same,LC50,RPMI-8226,> 34.7 µM
same,TGI,RPMI-8226; read-out: pTGI (converted),> 34.7 µM
same,GI50,HOP-62,1.1 µM
same,CC50,HOP-62; [1],15.1 µM
same,TGI,HOP-62; read-out: pTGI (converted),4.47 µM
same,GI50,NCI-H226,4.79 µM
same,LC50,NCI-H226,25.1 µM
same,TGI,NCI-H226; read-out: pTGI (converted),11 µM
same,GI50,NCI-H322M,1.35 µM
same,LC50,NCI-H322M,> 34.7 µM
same,TGI,NCI-H322M; read-out: pTGI (converted),9.55 µM
same,GI50,COLO 205,10.5 µM
same,LC50,COLO 205,> 34.7 µM
same,TGI,COLO 205; read-out: pTGI (converted),> 34.7 µM
same,GI50,HCC 2998,10.7 µM
same,LC50,HCC 2998,> 34.7 µM
same,TGI,HCC 2998; read-out: pTGI (converted),> 34.7 µM
same,GI50,HT-29,2.24 µM
same,CC50,HT-29; [1],> 34.7 µM
same,TGI,HT-29; read-out: pTGI (converted),10.7 µM
same,GI50,SNB-19,9.33 µM
same,LC50,SNB-19,> 34.7 µM
same,TGI,SNB-19; read-out: pTGI (converted),> 34.7 µM
same,GI50,SNB-75,1.1 µM
same,LC50 (concentration killing 50% of cells),SNB-75,23.4 µM
same,TGI,SNB-75; read-out: pTGI (converted),6.46 µM
same,GI50,LOX IMVI,2 µM
same,LC50,LOX IMVI,> 34.7 µM
same,TGI,LOX IMVI; read-out: pTGI (converted),9.55 µM
same,GI50,Malme-3M,1.48 µM
same,LC50,Malme-3M,24.5 µM
same,TGI,Malme-3M; read-out: pTGI (converted),7.08 µM
same,GI50,M14,10 µM
same,LC50,M14,> 34.7 µM
same,TGI,M14; read-out: pTGI (converted),> 34.7 µM
same,GI50,SK-MEL-2,7.41 µM
same,LC50 (concentration killing 50% of cells),SK-MEL-2,> 34.7 µM
same,TGI,SK-MEL-2; read-out: pTGI (converted),28.8 µM
same,GI50,UACC-257,6.03 µM
same,LC50,UACC-257,> 34.7 µM
same,TGI,UACC-257; read-out: pTGI (converted),16.2 µM
same,GI50,UACC-62,5.62 µM
same,LC50,UACC-62,> 34.7 µM
same,TGI,UACC-62; read-out: pTGI (converted),16.6 µM
same,GI50,IGROV-1,3.8 µM
same,LC50,IGROV-1,> 34.7 µM
same,TGI,IGROV-1; read-out: pTGI (converted),22.4 µM
same,GI50,OVCAR-3,1.32 µM
same,LC50,OVCAR-3,21.4 µM
same,TGI,OVCAR-3; read-out: pTGI (converted),4.9 µM
same,GI50,OVCAR-4,3.72 µM
same,LC50,OVCAR-4,> 34.7 µM
same,TGI,OVCAR-4; read-out: pTGI (converted),12.3 µM
same,GI50,786-0,1.12 µM
same,LC50,786-0,24.5 µM
same,TGI,786-0; read-out: pTGI (converted),4.27 µM
same,GI50,ACHN,0.794 µM
same,LC50,ACHN,10 µM
same,TGI,ACHN; read-out: pTGI (converted),2.19 µM
same,GI50,TK-10,1.48 µM
same,LC50 (lethal concentration killing 50% of cells),TK-10,> 34.7 µM
same,TGI,TK-10; read-out: pTGI (converted),7.94 µM
same,GI50,DU-145,0.776 µM
same,LC50 (concentration killing 50% of cells),DU-145,4.79 µM
same,TGI,DU-145; read-out: pTGI (converted),1.74 µM
same,GI50,MCF7,1.62 µM
same,CC50,MCF7; [1],> 34.7 µM
same,TGI,MCF7; read-out: pTGI,> 34.7 µM
same,GI50,MDA-MB-231,10.2 µM
same,LC50,MDA-MB-231,> 34.7 µM
same,TGI,MDA-MB-231; read-out: pTGI (converted),> 34.7 µM
same,GI50,BT-549,1.26 µM
same,LC50,BT-549,> 34.7 µM
same,TGI,BT-549; read-out: pTGI (converted),5.5 µM
same,GI50,T47D,5.37 µM
same,LC50,T47D,> 34.7 µM
same,TGI,T47D; read-out: pTGI (converted),21.9 µM
same,GI50,MDA-MB-468,10 µM
same,CC50,MDA-MB-468; [1],> 34.7 µM
same,TGI,MDA-MB-468; read-out: pTGI (converted),> 34.7 µM
